From ChEMBL document CHEMBL3102784, “Salicylanilide diethyl phosphates: synthesis, antimicrobial activity and cytotoxicity” (Bioorg Med Chem, 2014)
Converted amounts (≈) assume the structure as drawn. The source made the active and inactive calls. The calls are words filed in the database; no cut-off is given here.

Key:
Candida tropicalis = assay: Antifungal activity against Candida tropicalis 156 at 500 micromol/L after 24 to 48 hrs by broth microdilution method; format: functional, organism-based
Procedure, shortened: (§1)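 Broth microdilution in RPMI 1640 with glutamine, fluconazole as reference. For yeasts, MIC is ≥80% growth reduction (IC80) versus control. For filamentous fungi, the value is expressed as IC50. Readings at 24 and 48 h.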

[1] = system: Staphylococcus epidermidis; assay: Antibacterial activity against Staphylococcus epidermidis H 6966/08 after 48 hrs by broth microdilution method; format: functional; details: H 6966/08, 48 h
Procedure, shortened: (§2)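 Broth microdilution in Mueller–Hinton broth, compounds dissolved in DMSO, tested over a dilution series from 500 downward. MIC taken as ≥95% growth reduction (IC95) versus drug-free control. Benzylpenicillin comparator. Readings at 24 and 48 h.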

Candida albicans [2] = assay: Antifungal activity against Candida albicans ATCC 44859 after 24 hrs by broth microdilution method; format: functional; details: ATCC 44859, 24 h; procedure, shortened: as §1
Nakaseomyces glabratus = assay: Antifungal activity against Candida glabrata 20/I at 500 micromol/L after 24 to 48 hrs by broth microdilution method; format: functional, organism-based; procedure, shortened: as §1
Aspergillus fumigatus [3] = assay: Antifungal activity against Aspergillus fumigatus 231 after 24 hrs by broth microdilution method; format: functional; details: Aspergillus fumigatus, 231, 24 h; procedure, shortened: as §1
Candida albicans [4] = assay: Antifungal activity against Candida albicans ATCC 44859 after 48 hrs by broth microdilution method; format: functional; details: ATCC 44859, 48 h; procedure, shortened: as §1
Staphylococcus aureus [5] = assay: Antibacterial activity against Staphylococcus aureus CCM 4516/08 after 48 hrs by broth microdilution method; format: functional; details: CCM 4516/08, 48 h; procedure, shortened: as §2
Trichosporon asahii [6] = assay: Antifungal activity against Trichosporon asahii 1188 after 24 hrs by broth microdilution method; format: functional; details: Trichosporon asahii, 1188, 24 h; procedure, shortened: as §1
Staphylococcus aureus [7] = assay: Antibacterial activity against Staphylococcus aureus CCM 4516/08 after 24 hrs by broth microdilution method; format: functional; details: CCM 4516/08, 24 h; procedure, shortened: as §2
Pseudomonas aeruginosa = assay: Antibacterial activity against Pseudomonas aeruginosa CCM 1961 at 500 micromol/L after 24 to 48 hrs by broth microdilution method; format: functional, organism-based; procedure, shortened: as §2
Mycobacterium kansasii [8] = assay: Antimycobacterial activity against Mycobacterium kansasii My 235/80 after 7 days; format: functional; details: My 235/80, 168 h
Procedure, shortened: (§3)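 Micromethod MIC in Šula's semisynthetic medium at 37 °C. Compounds added in DMSO at 1000 down to 0.032 µmol/L. Isoniazid standard in sterile water at 0.5–250 µmol/L. Inocula: H37Rv 10^3, M. avium 10^5, M. kansasii 10^4. Read at 14 and 21 d, plus 7 d for M. kansasii.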

Staphylococcus aureus [9] = assay: Antibacterial activity against methicillin-resistant Staphylococcus aureus H 5996/08 after 48 hrs by broth microdilution method; format: functional; details: H 5996/08, 48 h; procedure, shortened: as §2
Pichia kudriavzevii [10] = assay: Antifungal activity against Candida krusei E28 after 48 hrs by broth microdilution method; format: functional; details: E28, 48 h; procedure, shortened: as §1
Klebsiella pneumoniae [11] = assay: Antibacterial activity against ESBL-positive Klebsiella pneumoniae J 14368/08 at 500 micromol/L after 24 to 48 hrs by broth microdilution method; format: functional, organism-based; procedure, shortened: as §2
[12] = system: Staphylococcus epidermidis; assay: Antibacterial activity against Staphylococcus epidermidis H 6966/08 after 24 hrs by broth microdilution method; format: functional; details: H 6966/08, 24 h; procedure, shortened: as §2
Trichosporon asahii [13] = assay: Antifungal activity against Trichosporon asahii 1188 after 48 hrs by broth microdilution method; format: functional; details: Trichosporon asahii, 1188, 48 h; procedure, shortened: as §1
Lichtheimia corymbifera [14] = assay: Antifungal activity against Absidia corymbifera 272 after 48 hrs by broth microdilution method; format: functional; details: Lichtheimia corymbifera, 272, 48 h; procedure, shortened: as §1
HepG2 = assay: Cytotoxicity against human HepG2 cells after 24 hrs by CellTiter assay; format: cell-based; details: HepG2, 24 h
Procedure, shortened: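 HepG2 cells (passage 27–33) in MEM with 10% FBS, L-glutamine and NEAA, seeded at 1×10^4 per well. Treated next day with compounds at 0.1–100 µM (or 0.1–25 µmol/L), triplicates, <1% DMSO, for 24 h at 37 °C, 5% CO2. MTS reagent added for 2 h, absorbance read at 490 nm. IC50 taken against untreated (100%) and 10% DMSO (0%) controls.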

Staphylococcus aureus [15] = assay: Antibacterial activity against methicillin-resistant Staphylococcus aureus H 5996/08 after 24 hrs by broth microdilution method; format: functional; details: H 5996/08, 24 h; procedure, shortened: as §2
Mycobacterium avium [16] = assay: Antimycobacterial activity against isoniazid, rifampicin, ethambutol and ofloxacin-resistant Mycobacterium avium My 330/88 after 21 days; format: functional; details: My 330/88, 504 h; procedure, shortened: as §3
[17] = system: Trichophyton mentagrophytes; assay: Antifungal activity against Trichophyton mentagrophytes 445 after 72 hrs by broth microdilution method; format: functional; details: Trichophyton mentagrophytes, 445, 72 h
Procedure, shortened: (§4)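 Filamentous dermatophyte tested by broth microdilution in RPMI 1640 with glutamine, fluconazole as reference. Value expressed as IC50 relative to growth control. Read at 72 and 120 h.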

Mycobacterium kansasii [18] = assay: Antimycobacterial activity against Mycobacterium kansasii 6509/96 after 21 days; format: functional; details: 6509/96, 504 h; procedure, shortened: as §3
Mycobacterium kansasii [19] = assay: Antimycobacterial activity against Mycobacterium kansasii My 235/80 after 14 days; format: functional; details: My 235/80, 336 h; procedure, shortened: as §3
Enterococcus sp. = assay: Antibacterial activity against Enterococcus sp. J 14365/08 at 500 micromol/L after 24 to 48 hrs by broth microdilution method; format: functional, organism-based; procedure, shortened: as §2
Aspergillus fumigatus [20] = assay: Antifungal activity against Aspergillus fumigatus 231 after 48 hrs by broth microdilution method; format: functional; details: Aspergillus fumigatus, 231, 48 h; procedure, shortened: as §1
Pichia kudriavzevii [21] = assay: Antifungal activity against Candida krusei E28 after 24 hrs by broth microdilution method; format: functional; details: E28, 24 h; procedure, shortened: as §1
Lichtheimia corymbifera [22] = assay: Antifungal activity against Absidia corymbifera 272 after 24 hrs by broth microdilution method; format: functional; details: Lichtheimia corymbifera, 272, 24 h; procedure, shortened: as §1
Escherichia coli = assay: Antibacterial activity against Escherichia coli CCM 4517 at 500 micromol/L after 24 to 48 hrs by broth microdilution method; format: functional, organism-based; procedure, shortened: as §2
[23] = system: Mycobacterium tuberculosis; assay: Antimycobacterial activity against Mycobacterium tuberculosis H37Rv My 331/88 after 21 days; format: functional; details: H37Rv My 331/88, 504 h; procedure, shortened: as §3
[24] = system: Trichophyton mentagrophytes; assay: Antifungal activity against Trichophyton mentagrophytes 445 after 120 hrs by broth microdilution method; format: functional; details: Trichophyton mentagrophytes, 445, 120 h; procedure, shortened: as §4
Mycobacterium avium [25] = assay: Antimycobacterial activity against isoniazid, rifampicin, ethambutol and ofloxacin-resistant Mycobacterium avium My 330/88 after 14 days; format: functional; details: My 330/88, 336 h; procedure, shortened: as §3
Mycobacterium kansasii [26] = assay: Antimycobacterial activity against Mycobacterium kansasii 6509/96 after 7 days; format: functional; details: 6509/96, 168 h; procedure, shortened: as §3
[27] = system: Mycobacterium tuberculosis; assay: Antimycobacterial activity against Mycobacterium tuberculosis H37Rv My 331/88 after 14 days; format: functional; details: H37Rv My 331/88, 336 h; procedure, shortened: as §3
Mycobacterium kansasii [28] = assay: Antimycobacterial activity against Mycobacterium kansasii 6509/96 after 14 days; format: functional; details: 6509/96, 336 h; procedure, shortened: as §3
Mycobacterium kansasii [29] = assay: Antimycobacterial activity against Mycobacterium kansasii My 235/80 after 21 days; format: functional; details: My 235/80, 504 h; procedure, shortened: as §3
Klebsiella pneumoniae [30] = assay: Antibacterial activity against Klebsiella pneumoniae D 11750/08 at 500 micromol/L after 24 to 48 hrs by broth microdilution method; format: functional, organism-based; procedure, shortened: as §2

SMILES: CCOP(=O)(OCC)Oc1ccc(Cl)cc1C(=O)Nc1ccc(Cl)c(Cl)c1
- Activity (Candida tropicalis): inactive
- MIC95 [1]: > 500 µM
- MIC80 (Candida albicans [2]): > 500 µM
- Activity (Nakaseomyces glabratus): inactive
- MIC50 (Aspergillus fumigatus [3]): > 500 µM
- MIC80 (Candida albicans [4]): > 500 µM
- MIC95 (Staphylococcus aureus [5]): > 500 µM
- MIC80 (Trichosporon asahii [6]): > 500 µM
- MIC95 (Staphylococcus aureus [7]): > 500 µM
- Activity (Pseudomonas aeruginosa): inactive
- MIC (Mycobacterium kansasii [8]): 4 µM (≈ 1.81 µg/mL)
- MIC95 (Staphylococcus aureus [9]): > 500 µM
- MIC80 (Pichia kudriavzevii [10]): > 500 µM
- Activity (Klebsiella pneumoniae [11]): inactive
- MIC95 [12]: > 500 µM
- MIC80 (Trichosporon asahii [13]): > 500 µM
- MIC50 (Lichtheimia corymbifera [14]): > 500 µM
- IC50 (HepG2): 2840 nM
- MIC95 (Staphylococcus aureus [15]): > 500 µM
- MIC (Mycobacterium avium [16]): 16 µM (≈ 7.24 µg/mL)
- MIC50 [17]: 500 µM (≈ 226 µg/mL)
- MIC (Mycobacterium kansasii [18]): 4 µM (≈ 1.81 µg/mL)
- MIC (Mycobacterium kansasii [19]): 4 µM (≈ 1.81 µg/mL)
- Activity (Enterococcus sp.): inactive
- MIC50 (Aspergillus fumigatus [20]): > 500 µM
- MIC80 (Pichia kudriavzevii [21]): > 500 µM
- MIC50 (Lichtheimia corymbifera [22]): > 500 µM
- Activity (Escherichia coli): inactive
- MIC [23]: 1 µM (≈ 0.453 µg/mL)
- MIC50 [24]: 500 µM (≈ 226 µg/mL)
- MIC (Mycobacterium avium [25]): 16 µM (≈ 7.24 µg/mL)
- MIC (Mycobacterium kansasii [26]): 4 µM (≈ 1.81 µg/mL)
- MIC [27]: 1 µM (≈ 0.453 µg/mL)
- MIC (Mycobacterium kansasii [28]): 4 µM (≈ 1.81 µg/mL)
- MIC (Mycobacterium kansasii [29]): 4 µM (≈ 1.81 µg/mL)
- Activity (Klebsiella pneumoniae [30]): inactive

SMILES: CCOP(=O)(OCC)Oc1cc(Cl)ccc1C(=O)Nc1ccc(C(F)(F)F)cc1
- Activity (Candida tropicalis): inactive
- MIC95 [1]: 31.2 µM (≈ 14.1 µg/mL)
- MIC80 (Candida albicans [2]): > 500 µM
- Activity (Nakaseomyces glabratus): inactive
- MIC50 (Aspergillus fumigatus [3]): > 500 µM
- MIC80 (Candida albicans [4]): > 500 µM
- MIC95 (Staphylococcus aureus [5]): 31.2 µM (≈ 14.1 µg/mL)
- MIC80 (Trichosporon asahii [6]): > 500 µM
- MIC95 (Staphylococcus aureus [7]): 31.2 µM (≈ 14.1 µg/mL)
- Activity (Pseudomonas aeruginosa): inactive
- MIC (Mycobacterium kansasii [8]): 0.5 µM (≈ 0.226 µg/mL)
- MIC95 (Staphylococcus aureus [9]): 62.5 µM (≈ 28.2 µg/mL)
- MIC80 (Pichia kudriavzevii [10]): > 500 µM
- Activity (Klebsiella pneumoniae [11]): inactive
- MIC95 [12]: 31.2 µM (≈ 14.1 µg/mL)
- MIC80 (Trichosporon asahii [13]): > 500 µM
- MIC50 (Lichtheimia corymbifera [14]): > 500 µM
- IC50 (HepG2): 2510 nM
- MIC95 (Staphylococcus aureus [15]): 62.5 µM (≈ 28.2 µg/mL)
- MIC (Mycobacterium avium [16]): 4 µM (≈ 1.81 µg/mL)
- MIC50 [17]: 250 µM (≈ 113 µg/mL)
- MIC (Mycobacterium kansasii [18]): 2 µM (≈ 0.904 µg/mL)
- MIC (Mycobacterium kansasii [19]): 1 µM (≈ 0.452 µg/mL)
- Activity (Enterococcus sp.): inactive
- MIC50 (Aspergillus fumigatus [20]): > 500 µM
- MIC80 (Pichia kudriavzevii [21]): > 500 µM
- MIC50 (Lichtheimia corymbifera [22]): > 500 µM
- Activity (Escherichia coli): inactive
- MIC [23]: 1 µM (≈ 0.452 µg/mL)
- MIC50 [24]: 250 µM (≈ 113 µg/mL)
- MIC (Mycobacterium avium [25]): 4 µM (≈ 1.81 µg/mL)
- MIC (Mycobacterium kansasii [26]): 1 µM (≈ 0.452 µg/mL)
- MIC [27]: 1 µM (≈ 0.452 µg/mL)
- MIC (Mycobacterium kansasii [28]): 2 µM (≈ 0.904 µg/mL)
- MIC (Mycobacterium kansasii [29]): 1 µM (≈ 0.452 µg/mL)
- Activity (Klebsiella pneumoniae [30]): inactive
